ChEMBL document CHEMBL4689842, “EUbOPEN Chemogenomics Library wave 1” (2021)

Test system: Fibroblast
Experiment: Multiplex assay against human fibroblast
Type: toxicity, cell-based
Outline: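 On a CQ1 microscope at 37°C and 5% CO2, live cells were imaged after compound addition. They had been stained at seeding with Hoechst33342, BioTracker Green Microtubule Cytoskeleton Dye, MitoTracker Red and Annexin V Alexa Fluor 680. CellPathfinder machine-learning gating assigned cells to Hoechst high-intensity objects or normal cells, normal cells to healthy, pyknosed or fragmented nuclei, and pyknosed cells to mitotic or apoptotic. Tubulin, mitochondrial-mass and membrane-permeability phenotypes are per cents of healthy-nucleus cells.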

[1] = 12 h, 1 µM, compound concentration 1 uM, replicate 1
[2] = 12 h, 1 µM, compound concentration 1 uM, replicate 2
[3] = 12 h, 10 µM, compound concentration 10 uM, replicate 1
[4] = 12 h, 10 µM, compound concentration 10 uM, replicate 2
[5] = 24 h, 1 µM, compound concentration 1 uM, replicate 1
[6] = 24 h, 1 µM, compound concentration 1 uM, replicate 2
[7] = 24 h, 10 µM, compound concentration 10 uM, replicate 1
[8] = 24 h, 10 µM, compound concentration 10 uM, replicate 2

## COc1cccc2cc(-c3nc([C@H]4CC[C@H](C(=O)O)CC4)n4ncnc(N)c34)[nH]c12 [OSI-027]
[1]
  Population Apoptotic (%): 58%
  Population Fragmented Nuclei (%): 47%
  Population Healthy Nuclei (%): 40%
  Population Hoechst High Intensity Objects (%): 28%
  Population Membrane Permeable-Phenotype (%): 5%
  Population Mitochondria Different-Phenotype (%): 0%
  Population Mitotic Cells (%): 41%
  Population Normal (%): 71%
  Population Pyknosed Nuclei (%): 11%
  Population Tubulin-Different-Phenotype (%): 7%
  Total Cell Count: 382
[2]
  Population Apoptotic (%): 57%
  Population Fragmented Nuclei (%): 68%
  Population Healthy Nuclei (%): 22%
  Population Hoechst High Intensity Objects (%): 26%
  Population Membrane Permeable-Phenotype (%): 25%
  Population Mitochondria Different-Phenotype (%): 18%
  Population Mitotic Cells (%): 42%
  Population Normal (%): 73%
  Population Pyknosed Nuclei (%): 9%
  Population Tubulin-Different-Phenotype (%): 31%
  Total Cell Count: 98
[3]
  Population Apoptotic (%): 72%
  Population Fragmented Nuclei (%): 28%
  Population Healthy Nuclei (%): 56%
  Population Hoechst High Intensity Objects (%): 12%
  Population Membrane Permeable-Phenotype (%): 2%
  Population Mitochondria Different-Phenotype (%): 2%
  Population Mitotic Cells (%): 27%
  Population Normal (%): 87%
  Population Pyknosed Nuclei (%): 14%
  Population Tubulin-Different-Phenotype (%): 0%
  Total Cell Count: 281
[4]
  Population Apoptotic (%): 20%
  Population Fragmented Nuclei (%): 65%
  Population Healthy Nuclei (%): 26%
  Population Hoechst High Intensity Objects (%): 31%
  Population Membrane Permeable-Phenotype (%): 18%
  Population Mitochondria Different-Phenotype (%): 12%
  Population Mitotic Cells (%): 80%
  Population Normal (%): 68%
  Population Pyknosed Nuclei (%): 8%
  Population Tubulin-Different-Phenotype (%): 6%
  Total Cell Count: 88
[5]
  Population Apoptotic (%): 53%
  Population Fragmented Nuclei (%): 36%
  Population Healthy Nuclei (%): 50%
  Population Hoechst High Intensity Objects (%): 33%
  Population Membrane Permeable-Phenotype (%): 7%
  Population Mitochondria Different-Phenotype (%): 1%
  Population Mitotic Cells (%): 46%
  Population Normal (%): 66%
  Population Pyknosed Nuclei (%): 12%
  Population Tubulin-Different-Phenotype (%): 5%
  Total Cell Count: 302
[6]
  Population Apoptotic (%): 16%
  Population Fragmented Nuclei (%): 68%
  Population Healthy Nuclei (%): 22%
  Population Hoechst High Intensity Objects (%): 34%
  Population Membrane Permeable-Phenotype (%): 6%
  Population Mitochondria Different-Phenotype (%): 13%
  Population Mitotic Cells (%): 83%
  Population Normal (%): 65%
  Population Pyknosed Nuclei (%): 8%
  Population Tubulin-Different-Phenotype (%): 13%
  Total Cell Count: 103
[7]
  Population Apoptotic (%): 75%
  Population Fragmented Nuclei (%): 23%
  Population Healthy Nuclei (%): 64%
  Population Hoechst High Intensity Objects (%): 17%
  Population Membrane Permeable-Phenotype (%): 6%
  Population Mitochondria Different-Phenotype (%): 0%
  Population Mitotic Cells (%): 24%
  Population Normal (%): 82%
  Population Pyknosed Nuclei (%): 12%
  Population Tubulin-Different-Phenotype (%): 0%
  Total Cell Count: 282
[8]
  Population Apoptotic (%): 33%
  Population Fragmented Nuclei (%): 60%
  Population Healthy Nuclei (%): 34%
  Population Hoechst High Intensity Objects (%): 33%
  Population Membrane Permeable-Phenotype (%): 17%
  Population Mitochondria Different-Phenotype (%): 11%
  Population Mitotic Cells (%): 66%
  Population Normal (%): 66%
  Population Pyknosed Nuclei (%): 6%
  Population Tubulin-Different-Phenotype (%): 11%
  Total Cell Count: 75
